Drawing on ChEMBL document CHEMBL1131206, “Synthesis, anticonvulsant activity, and structure-activity relationships of sodium channel blocking 3-aminopyrroles” (J Med Chem, 1998), this text covers Seizure score and ED50 for one compound.

Structures are written as SMILES.

Holding throughout (type): functional
Experiment [1] deals with Rattus norvegicus. Kind of experiment: Anticonvulsant activity in corneal kindled rats was determined when 100 mg/kg was administered intraperitoneally. The following applies: route intraperitoneal. A digest of the protocol: (§1)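 Male Sprague–Dawley rats (100 g) kindled by daily corneal stimulation at 8 mA/60 Hz for 4 s until 10 consecutive stage 5 seizures (rearing and falling with clonus). Drug was given ip in 0.5% methyl cellulose in water at 0.04 mL/10 g body weight. Read-out was seizure score; abolition of the generalized (stage 4–5) seizure was the endpoint.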

Experiment [2] deals with Rattus norvegicus. Kind of experiment: Anticonvulsant activity in corneal kindled rats was determined when 50 mg/kg was administered intraperitoneally. The following applies: route intraperitoneal. The essentials:
as §1

Experiment [3] relates to Rattus norvegicus. As to the kind of experiment: Minimal motor impairment activity by Rotarod test in rat following p.o. administration. The following applies: po. A digest of the protocol: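 Minimal motor impairment in male Sprague–Dawley rats (100 g) after oral dosing was judged at the time of peak effect. The criterion was overt ataxia, abnormal gait and stance, and/or loss of placing response and muscle tone. Groups had at least eight rats across various doses, and the median impairing dose with its 95% confidence interval was calculated.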
(In general: In the rotarod test animals must keep their balance on a rotating rod.)

The test system of experiment [4] is Rattus norvegicus. Kind of experiment: Anticonvulsant activity in corneal kindled rats was determined when 150 mg/kg was administered intraperitoneally. The settings on record: route intraperitoneal. A digest of the protocol: as §1
The test system of experiment [5] is Mus musculus. Kind of experiment: Minimal motor impairment activity by Rotarod test in mice following i.p. administration. The following applies: ip. The essentials:
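Rotorod neurotoxicity test in male albino CF No. 1 mice dosed ip, run at the time of peak effect. Impairment was defined as failure to keep equilibrium for 60 s in each of three trials on the rotating rod. With groups of at least eight mice across various doses, the median motor-impairing dose and its 95% confidence interval were calculated.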

In experiment [6] the test system is Rattus norvegicus. Kind of experiment: Anticonvulsant activity in corneal kindled rats was determined when 75 mg/kg was administered intraperitoneally. The following applies: route intraperitoneal. A digest of the protocol: as §1
Experiment [7] concerns Mus musculus. As to the kind of experiment: Anticonvulsant activity was measured by maximal electroshock seizure test in mice by ip administration. A digest of the protocol: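 Male albino CF No. 1 mice (18–25 g) were dosed ip and tested by maximal electroshock at the previously determined time of peak effect. Groups of at least eight mice received various doses until at least two points fell between 0% and 100% protection. ED50 and its 95% confidence interval were calculated. Single-dose entries give protection percentage at the indicated dose.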

Experiment [8] concerns Rattus norvegicus. Kind of experiment: Anticonvulsant activity in corneal kindled rats was determined when 10 mg/kg was administered intraperitoneally. The following applies: route intraperitoneal. The essentials: as §1
The test system of experiment [9] is Rattus norvegicus. As to the kind of experiment: Anticonvulsant activity in corneal kindled rats was determined when 25 mg/kg was administered intraperitoneally. The settings on record: route intraperitoneal. The essentials: as §1

Turning to `O=C1NC(=O)C(c2ccccc2)(c2ccccc2)N1` [PHENYTOIN], the Seizure score worked out at 3 in the experiment with Rattus norvegicus [1]; 4.4 in the experiment on Rattus norvegicus [2]; 3 in the experiment on Rattus norvegicus [4]; 3.7 with Rattus norvegicus [6]; 5 in the experiment on Rattus norvegicus [8]; 4.7 with Rattus norvegicus [9]. Moreover, the ED50 (commonly the dose at which the effect has come halfway, by size or by number of responders) in the experiment with Rattus norvegicus [3] was more than 500 mg/kg; with Mus musculus [5], 42.8 mg/kg; in the experiment on Mus musculus [7], 6.5 mg/kg.
